Source: ChEMBL document CHEMBL5576109, “Hydantoin derivative dimers as broad-spectrum antimicrobial agents against ESKAPE pathogens with enhanced killing rate and stability” (RSC Med Chem, 2024)
In brackets after ≈: the same amount, converted by molar mass. Activity calls are given as the source filed them. No cut-off for these calls is given here.

Columns and labels:
Escherichia coli [1] = experiment: Induction of morphological changes in Escherichia coli ATCC 25922 assessed as cellular inclusion leakage at 8 time of MIC for 6 hrs by scanning electron microscopy; assay type: functional, organism-based
Summary of the method: (§1)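 Mid-log cells exposed to compound for 6 h at 37 °C alongside untreated controls. Cells pelleted (3000 rpm, 15 min), washed four times in PBS, and fixed with 2.5% glutaraldehyde. Dehydrated through graded ethanol, critical-point dried and gold-coated, then imaged by SEM.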

Staphylococcus aureus [2] = experiment: Induction of morphological changes in Staphylococcus aureus ATCC 29213 assessed as cell shrinkage at 8 time of MIC for 6 hrs by scanning electron microscopy; assay type: functional, organism-based; summary of the method: as §1
Staphylococcus aureus [3] = experiment: Induction of cytoplasmic membrane depolarization in Staphylococcus aureus ATCC 29213 assessed as increase in fluorescence intensity by DiSC3(5) staining based analysis; assay type: functional, organism-based
Summary of the method: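 Mid-log cells washed in 5 mM HEPES/5 mM glucose and resuspended at 10^6 CFU/mL in glucose/HEPES/100 mM KCl (1:1:1). DiSC3(5) added and fluorescence (Ex 622 / Em 670 nm) followed for 30 min at 37 °C until minimal. Compound then added and the fluorescence rise recorded.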

Staphylococcus aureus [4] = experiment: Induction of morphological changes in Staphylococcus aureus ATCC 29213 assessed as cellular inclusion leakage at 8 time of MIC for 6 hrs by scanning electron microscopy; assay type: functional, organism-based; summary of the method: as §1
Staphylococcus aureus [5] = experiment: Bactericidal activity against Staphylococcus aureus ATCC 29213 assessed as reduction in colony forming units at 1 to 4 times of MIC by time-kill kinetics assay; assay type: functional, organism-based; details: time 15-120 min, TDE = time-dependent effect
Summary of the method: (§2)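 Bacteria grown at 37 °C to mid-log phase and diluted to 1 × 10^6 CFU/mL. […] Mixtures diluted 10^2–10^4-fold and plated on TSB agar; colonies counted after 20 h at 37 °C.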

Staphylococcus aureus [6] = experiment: Bactericidal activity against Staphylococcus aureus ATCC 29213 assessed as reduction in colony forming units incubated for 15 to 120 mins by time-kill kinetics assay; assay type: functional, organism-based; details: time 15-120 min; summary of the method: as §2
Staphylococcus aureus [7] = experiment: Antibacterial activity against Staphylococcus aureus ATCC 29213 assessed as inhibition of bacterial growth by measuring fold increase in MIC measured after 16 to 18 hrs in presence of MgCl2 by TECAN SPARK microplate reader analysis; assay type: functional; details: time 16-18 hrs
Summary of the method: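 Salt/serum stability. Exponential-phase bacteria incubated 16–18 h with compound in medium supplemented with 10 mM NaCl, 10 mM KCl, 10 mM MgCl2, 10% DMEM or 10% FBS. Stability judged from the change in MIC.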

Escherichia coli [8] = experiment: Antibacterial activity against Escherichia coli ATCC 25922 assessed as inhibition of bacterial growth by measuring fold increase in MIC compound preincubated at 120 degree C for 1 hr followed by bacterial culture addition and measured after 16 to 18 hrs by TECAN SPARK microplate reader analysis; assay type: functional; details: time 16-18 hrs
Staphylococcus aureus [9] = experiment: Antibacterial activity against methicillin-resistant Staphylococcus aureus ATCC 43300 assessed as reduction bacterial growth after 16 hrs by TECAN SPARK microplate reader analysis; assay type: functional
Summary of the method: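 Broth microdilution in TSB: single colony grown overnight at 37 °C, diluted 100-fold and grown to mid-log phase. 2-fold serial compound dilutions mixed 1:1 with bacteria at 1 × 10^6 CFU/mL, incubated 16 h at 37 °C, absorbance read at 600 nm. MIC taken as lowest concentration giving complete growth inhibition.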

What does the source list for CCCCCCN1C(=O)[C@H](CCCCNC(=N)N)N(Cc2ccc(-c3ccc(CN4C(=O)N(CCCCCC)C(=O)[C@@H]4CCCCNC(=N)N)cc3)cc2)C1=O?
Activity (Escherichia coli [1]): Active; Activity (Staphylococcus aureus [2]): Active; Activity (Staphylococcus aureus [3]): Dose-Dependent Effect; Activity (Staphylococcus aureus [4]): Active; Activity (Staphylococcus aureus [5]): Tde; Activity (Staphylococcus aureus [6]): Dose-Dependent Effect; fold change (FC) (Staphylococcus aureus [7]): 1; fold change (FC) (Escherichia coli [8]): 1; MIC (Staphylococcus aureus [9]): 7.81 µg/mL (≈ 10.1 µM)
